# Data reported in ChEMBL document CHEMBL4390664, “3,5-Diaryl-1H-pyrazolo[3,4-b]pyridines as potent tubulin polymerization inhibitors: Rational design, synthesis and biological evaluation” (Eur J Med Chem, 2019).
# The source made the active and inactive calls. No cut-off for these calls is given here.
# Tests used:
# SGC-7901 [1] = assay: Antiproliferative activity against human SGC7901 cells assessed as reduction in cell growth incubated for 72 hrs by MTT assay; format: functional, cell-based; conditions: SGC-7901, 72 h
# A549 = assay: Antiproliferative activity against human A549 cells assessed as reduction in cell growth incubated for 72 hrs by MTT assay; format: functional, cell-based; conditions: A549, 72 h
# HeLa = assay: Antiproliferative activity against human HeLa cells assessed as reduction in cell growth incubated for 72 hrs by MTT assay; format: functional, cell-based
# L929 = assay: Cytotoxicity against mouse L929 cells assessed as reduction in cell growth incubated for 72 hrs by MTT assay; format: cell-based; conditions: L929, 72 h
# SGC-7901 [2] = assay: Induction of morphological changes in human SGC7901 cells assessed as destruction of cytoskeleton at 26 nM incubated for 24 hrs by immunofluorescence assay; format: functional, cell-based
# In short: (§1)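 SGC-7901 cells were exposed to compound at 26 or 36 nM for 24 h, then immunostained. Microtubules and unassembled tubulin were stained green and nuclei blue. Microtubule network and cell morphology were examined by fluorescence imaging.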
# SGC-7901 [3] = assay: Induction of morphological changes in human SGC7901 cells assessed as cell rounding at 26 nM incubated for 24 hrs by immunofluorescence assay; format: functional, cell-based; in short: as §1
# SGC-7901 [4] = assay: Induction of morphological changes in human SGC7901 cells assessed as formation of multinucleated cells at 26 nM incubated for 24 hrs by immunofluorescence assay; format: functional, cell-based; in short: as §1
# SGC-7901 [5] = assay: Cell cycle arrest in human SGC7901 cells assessed as accumulation of G2/M cell population at 26 nM incubated for 12 hrs by flow cytometry analysis (reference value: 24.47%); format: functional
# Tubulin (Sus scrofa) [6] = target: T1, Tubulin (Sus scrofa) (UniProt P02554+P02550); assay: Inhibition of porcine brain tubulin polymerization measured at 1 min intervals for 80 mins by fluorimetry
# Tubulin (Sus scrofa) [7] = target: T1, Tubulin (Sus scrofa); assay: Inhibition of porcine brain tubulin polymerization at 12.5 to 100 uM measured at 1 min intervals for 80 mins by fluorimetry
# SGC-7901 [8] = assay: Induction of morphological changes in human SGC7901 cells assessed as destruction of cytoskeleton at 36 nM incubated for 24 hrs by immunofluorescence assay; format: functional, cell-based; in short: as §1
# SGC-7901 [9] = assay: Induction of morphological changes in human SGC7901 cells assessed as cell rounding at 36 nM incubated for 24 hrs by immunofluorescence assay; format: functional, cell-based; in short: as §1
# SGC-7901 [10] = assay: Induction of morphological changes in human SGC7901 cells assessed as formation of multinucleated cells at 36 nM incubated for 24 hrs by immunofluorescence assay; format: functional, cell-based; in short: as §1
# SGC-7901 [11] = assay: Cell cycle arrest in human SGC7901 cells assessed as decrease of G1 cell population at 36 nM incubated for 0 to 72 hrs by flow cytometry analysis; format: functional, cell-based
# SGC-7901 [12] = assay: Cell cycle arrest in human SGC7901 cells assessed as increase of G2/M cell population at 36 nM incubated for 0 to 72 hrs by flow cytometry analysis; format: functional, cell-based
# SGC-7901 [13] = assay: Induction of multinucleated cell formation in human SGC7901 cells at 36 nM incubated for 0 to 72 hrs by flow cytometry analysis; format: functional, cell-based
# Tubulin (Sus scrofa) [14] = target: T1, Tubulin (Sus scrofa); assay: Inhibition of porcine brain tubulin polymerization at 10 uM measured at 1 min intervals for 80 mins by fluorimetry
# T1 sequence (P02550 whole entry, looked up): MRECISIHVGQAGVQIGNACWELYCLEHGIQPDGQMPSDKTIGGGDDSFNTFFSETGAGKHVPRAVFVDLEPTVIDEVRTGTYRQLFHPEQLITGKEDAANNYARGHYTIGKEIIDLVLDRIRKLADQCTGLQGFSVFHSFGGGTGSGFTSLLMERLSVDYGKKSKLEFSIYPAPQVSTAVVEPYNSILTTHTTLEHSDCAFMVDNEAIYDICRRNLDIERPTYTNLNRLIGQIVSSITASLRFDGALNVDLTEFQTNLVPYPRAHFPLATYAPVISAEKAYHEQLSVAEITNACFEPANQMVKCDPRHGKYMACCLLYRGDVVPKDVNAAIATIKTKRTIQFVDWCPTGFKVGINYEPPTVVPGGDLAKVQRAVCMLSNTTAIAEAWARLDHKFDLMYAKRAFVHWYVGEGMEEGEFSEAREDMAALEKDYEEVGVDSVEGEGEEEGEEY
# T1 sequence (P02554 whole entry, looked up): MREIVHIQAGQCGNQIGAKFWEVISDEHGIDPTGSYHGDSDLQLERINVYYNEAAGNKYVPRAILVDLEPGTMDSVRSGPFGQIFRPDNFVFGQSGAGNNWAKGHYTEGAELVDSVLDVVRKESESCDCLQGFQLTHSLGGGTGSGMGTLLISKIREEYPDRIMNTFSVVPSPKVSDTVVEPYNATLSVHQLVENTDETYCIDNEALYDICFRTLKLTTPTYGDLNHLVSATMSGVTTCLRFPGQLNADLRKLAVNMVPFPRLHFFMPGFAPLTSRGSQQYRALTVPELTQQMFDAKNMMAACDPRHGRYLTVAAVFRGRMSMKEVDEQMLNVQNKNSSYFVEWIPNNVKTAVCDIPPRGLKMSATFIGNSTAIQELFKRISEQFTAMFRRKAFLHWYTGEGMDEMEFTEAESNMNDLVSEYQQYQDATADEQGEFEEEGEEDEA
Structure (SMILES),IC50 (SGC-7901 [1]) [µM],IC50 (A549) [µM],IC50 (HeLa) [µM],other results
COc1ccc(-c2cnc3[nH]nc(-c4cc(OC)c(OC)c(OC)c4)c3c2)cc1,0.13,> 30,0.28,–
COc1ccc(-c2n[nH]c3ncc(-c4ccc(C)cc4)cc23)cc1,> 30,> 30,> 30,–
COc1cc(-c2n[nH]c3ncc(-c4ccccc4)cc23)cc(OC)c1OC,0.037,0.65,0.057,–
COc1ccc(-c2cnc3[nH]nc(-c4cc(OC)c(OC)c(OC)c4)c3c2)c(N)c1,3.73,5.36,1.44,–
COc1cc(-c2n[nH]c3ncc(-c4ccc(C)cc4)cc23)cc(OC)c1OC,0.013,0.082,0.045,IC50 (L929): 37.5 µM; Activity (SGC-7901 [2]): Active; Activity (SGC-7901 [3]): Active; Activity (SGC-7901 [4]): Active; Activity (SGC-7901 [5]): 59.62%; inhibition (Tubulin (Sus scrofa) [6]): Dose-dependent effect; inhibition (Tubulin (Sus scrofa) [7]): Active
COc1cc(-c2n[nH]c3ncc(-c4ccc(Cl)cc4N)cc23)cc(OC)c1OC,0.58,3.24,0.36,–
CNc1cc(Cl)ccc1-c1cnc2[nH]nc(-c3cc(OC)c(OC)c(OC)c3)c2c1,8.48,14,6.49,–
COc1cc(-c2n[nH]c3ncc(-c4ccc(F)cc4N)cc23)cc(OC)c1OC,0.4,1.31,0.081,–
COc1cc(-c2n[nH]c3ncc(-c4cccc(C)c4)cc23)cc(OC)c1OC,0.051,> 30,0.086,–
COc1cc(-c2n[nH]c3ncc(-c4ccc(Br)cc4)cc23)cc(OC)c1OC,20.2,17.4,10.9,–
COc1cccc(-c2cnc3[nH]nc(-c4cc(OC)c(OC)c(OC)c4)c3c2)c1,1.91,7.66,0.46,–
COc1cc(-c2n[nH]c3ncc(-c4cc(C)ccc4N)cc23)cc(OC)c1OC,0.62,4.43,0.38,–
COc1cc(-c2n[nH]c3ncc(-c4ccc(Cl)cc4)cc23)cc(OC)c1OC,4.82,14.6,0.87,–
COc1ccc(-c2n[nH]c3ncc(-c4ccc(C)cc4)cc23)cc1OC,> 30,> 30,> 30,–
COc1ccc(N)c(-c2cnc3[nH]nc(-c4cc(OC)c(OC)c(OC)c4)c3c2)c1,9.51,10.2,4.93,–
CNc1cc(F)ccc1-c1cnc2[nH]nc(-c3cc(OC)c(OC)c(OC)c3)c2c1,3.76,4.27,1.67,–
COc1cc(-c2n[nH]c3ncc(-c4ccc(C)cc4N)cc23)cc(OC)c1OC,0.23,7.83,0.16,–
COc1cc(-c2n[nH]c3ncc(-c4ccccc4N)cc23)cc(OC)c1OC,4.37,1.42,2.55,–
COc1cc(C(=O)c2csc(-c3ccccc3)n2)cc(OC)c1OC,0.018,–,0.024,IC50 (L929): 25.8 µM; Activity (SGC-7901 [8]): Active; Activity (SGC-7901 [9]): Active; Activity (SGC-7901 [10]): Active; Activity (SGC-7901 [11]): Active; Activity (SGC-7901 [12]): Active; Activity (SGC-7901 [13]): Active; inhibition (Tubulin (Sus scrofa) [14]): Active
COc1cc(-c2n[nH]c3ncc(-c4ccc(F)cc4)cc23)cc(OC)c1OC,2.31,> 30,0.89,–
COc1cc(-c2n[nH]c3ncc(-c4ccc(Br)cc4N)cc23)cc(OC)c1OC,5.52,8.47,2.61,–
COc1ccc(-c2n[nH]c3ncc(-c4ccc(C)cc4N)cc23)cc1OC,> 30,> 30,> 30,–
COc1ccc(-c2n[nH]c3ncc(-c4ccc(C)cc4N)cc23)cc1,> 30,> 30,> 30,–
CNc1cc(C)ccc1-c1cnc2[nH]nc(-c3cc(OC)c(OC)c(OC)c3)c2c1,6.31,9.25,3.84,–
